Reference: ChEMBL document CHEMBL5724801, “EUbOPEN Chemogenomics Library - Multiplex” (2024)
Several values for one entry are separate records, joined by “and”; a condition that tells them apart may be missing. Equal entries are not always repeated.

System: HEK-293T
Experiment: Multiplex assay against HEK293T
Format: toxicity, cell-based
Settings: human
Procedure, shortened: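 With compound added, live cells were imaged on a CQ1 microscope at 37°C and 5% CO2; staining with Hoechst33342, BioTracker Green Microtubule Cytoskeleton Dye, MitoTracker Red and Annexin V Alexa Fluor 680 had been done at seeding. The CellPathfinder machine-learning gating scheme split cells into Hoechst high-intensity objects or normal cells, normal cells into healthy, pyknosed or fragmented nuclei, and pyknosed cells into mitotic or apoptotic. The tubulin, mitochondrial-mass and membrane-permeability phenotypes are per cents of healthy-nucleus cells.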

[1] = 12 h, 1 µM, compound concentration 1 uM
[2] = 12 h, 10 µM, compound concentration 10 uM
[3] = 24 h, 1 µM, compound concentration 1 uM
[4] = 24 h, 10 µM, compound concentration 10 uM
[5] = 48 h, 1 µM, compound concentration 1 uM
[6] = 48 h, 10 µM, compound concentration 10 uM

Cc1cccc(F)c1C(=O)Nc1cnc(-c2cc3c(cc2Cl)OC(F)(F)O3)cn1 [ZEGOCRACTIN]
Population Apoptotic (%) [1]: 12.35% and 6.45% | Population Healthy Nuclei (%) [1]: 42.98% and 15.89% | Population Hoechst High Intensity Objects (%) [1]: 0.27% and 0% | Population Membrane Permeable-Phenotype (%) [1]: 0% and 4.17% | Population Mitochondria Different-Phenotype (%) [1]: 33.33% and 20.83% | Population Mitotic Cells (%) [1]: 87.65% and 93.55% | Population Normal (%) [1]: 99.73% and 100% | Population Pyknosed Nuclei (%) [1]: 44.63% and 82.12% | Total Cell Count [1]: 364 and 151 | Population Apoptotic (%) [2]: 18.42% and 16.15% | Population Fragmented Nuclei (%) [2]: 2.44% and 4.03% | Population Healthy Nuclei (%) [2]: 23.41% and 8.72% | Population Hoechst High Intensity Objects (%) [2]: 2.38% and 0% | Population Membrane Permeable-Phenotype (%) [2]: 0% and 7.69% | Population Mitochondria Different-Phenotype (%) [2]: 22.92% and 30.77% | Population Mitotic Cells (%) [2]: 81.58% and 83.85% | Population Normal (%) [2]: 97.62% and 100% | Population Pyknosed Nuclei (%) [2]: 74.15% and 87.25% | Population Tubulin-Different-Phenotype (%) [2]: 37.5% and 23.08% | Total Cell Count [2]: 210 and 149 | Population Apoptotic (%) [3]: 23.62% and 14.53% | Population Fragmented Nuclei (%) [3]: 12.53% and 3.66% | Population Healthy Nuclei (%) [3]: 61.82% and 25% | Population Hoechst High Intensity Objects (%) [3]: 0.4% and 0% | Population Membrane Permeable-Phenotype (%) [3]: 2.29% and 0% | Population Mitochondria Different-Phenotype (%) [3]: 10.78% and 21.95% | Population Mitotic Cells (%) [3]: 76.38% and 85.47% | Population Normal (%) [3]: 99.6% and 100% | Population Pyknosed Nuclei (%) [3]: 25.66% and 71.34% | Population Tubulin-Different-Phenotype (%) [3]: 10.78% and 17.07% | Population Apoptotic (%) [4]: 34.16% and 33.09% | Population Fragmented Nuclei (%) [4]: 0.76% and 3.75% | Population Hoechst High Intensity Objects (%) [4]: 0.75% and 0% | Population Membrane Permeable-Phenotype (%) [4]: 0% | Population Mitochondria Different-Phenotype (%) [4]: 52.48% and 27.78% | Population Mitotic Cells (%) [4]: 65.84% and 66.91% | Population Normal (%) [4]: 99.25% and 100% | Population Pyknosed Nuclei (%) [4]: 60.98% and 85% | Total Cell Count [4]: 266 and 160 | Population Apoptotic (%) [5]: 9.86% and 16.85% | Population Fragmented Nuclei (%) [5]: 5.17% and 0.94% | Population Healthy Nuclei (%) [5]: 80.45% and 57.08% | Population Hoechst High Intensity Objects (%) [5]: 0% and 0.47% | Population Membrane Permeable-Phenotype (%) [5]: 4.53% and 2.48% | Population Mitochondria Different-Phenotype (%) [5]: 22.67% and 22.31% | Population Mitotic Cells (%) [5]: 90.14% and 83.15% | Population Normal (%) [5]: 100% and 99.53% | Population Pyknosed Nuclei (%) [5]: 14.39% and 41.98% | Population Apoptotic (%) [6]: 30.82% and 29% | Population Fragmented Nuclei (%) [6]: 1.98% and 3.11% | Population Healthy Nuclei (%) [6]: 61.88% and 34.78% | Population Hoechst High Intensity Objects (%) [6]: 0.49% and 2.42% | Population Membrane Permeable-Phenotype (%) [6]: 2% and 0% | Population Mitochondria Different-Phenotype (%) [6]: 76.4% and 44.64% | Population Mitotic Cells (%) [6]: 69.18% and 71% | Population Normal (%) [6]: 99.51% and 97.58% | Population Pyknosed Nuclei (%) [6]: 36.14% and 62.11% | Total Cell Count [6]: 406 and 165
